Drawing on ChEMBL document CHEMBL2010800, “Methoxychalcone inhibitors of androgen receptor translocation and function” (Bioorg Med Chem Lett, 2012), this text covers inhibition, Activity and IC50 for 13 compounds.

Assay [1] concerns the target T1, Androgen receptor (Homo sapiens) (UniProt P10275).
T1 sequence (whole entry): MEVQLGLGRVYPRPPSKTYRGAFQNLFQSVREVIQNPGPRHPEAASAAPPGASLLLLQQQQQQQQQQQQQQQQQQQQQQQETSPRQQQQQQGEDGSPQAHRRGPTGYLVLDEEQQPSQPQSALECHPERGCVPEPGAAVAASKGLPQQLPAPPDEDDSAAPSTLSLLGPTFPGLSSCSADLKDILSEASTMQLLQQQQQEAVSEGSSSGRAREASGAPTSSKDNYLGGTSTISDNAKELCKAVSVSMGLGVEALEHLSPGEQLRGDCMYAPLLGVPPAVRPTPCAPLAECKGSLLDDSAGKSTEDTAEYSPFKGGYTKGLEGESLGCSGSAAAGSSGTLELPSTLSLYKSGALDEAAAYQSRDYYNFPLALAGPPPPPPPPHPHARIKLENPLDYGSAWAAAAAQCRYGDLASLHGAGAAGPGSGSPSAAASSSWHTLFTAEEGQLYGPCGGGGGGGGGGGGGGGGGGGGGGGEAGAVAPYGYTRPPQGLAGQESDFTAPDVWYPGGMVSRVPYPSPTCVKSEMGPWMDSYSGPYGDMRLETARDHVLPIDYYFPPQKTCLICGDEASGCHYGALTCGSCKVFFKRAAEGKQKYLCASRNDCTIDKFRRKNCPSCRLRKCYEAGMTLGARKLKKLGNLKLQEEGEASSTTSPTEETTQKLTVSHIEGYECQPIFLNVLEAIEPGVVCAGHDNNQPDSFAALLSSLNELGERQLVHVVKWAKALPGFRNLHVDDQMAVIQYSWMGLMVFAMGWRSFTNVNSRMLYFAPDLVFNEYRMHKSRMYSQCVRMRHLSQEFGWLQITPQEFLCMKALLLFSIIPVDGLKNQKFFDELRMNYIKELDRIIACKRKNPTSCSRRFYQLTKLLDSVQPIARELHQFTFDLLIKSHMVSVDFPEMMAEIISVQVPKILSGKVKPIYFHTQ
The experiment in a line: Antagonist activity at androgen receptor in human LNCAP cells assessed as inhibition of R1881-induced prostate specific antigen mRNA expression after 20 hrs by real time RT-PCR analysis relative to control. In kind it is functional, cell-based. In short, it runs like this:
(§1)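 LNCaP cells were first kept 3 days in phenol red-free RPMI 1640 with 10% charcoal-stripped FBS and 1% antibiotic-antimycotic. They were then exposed for 20 hr to compound at 10, 5 or 1 μM together with 0.5 nM R1881. PSA and TMPRSS2 mRNA were quantified by real-time RT-PCR against DMSO-treated controls.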
(In general: Real-time PCR tracks product formation cycle by cycle.)

Assay [2] addresses T1, Androgen receptor (Homo sapiens). The experiment in a line: Antagonist activity at androgen receptor in human LNCAP cells assessed as decrease in prostate specific antigen mRNA level at 2.5 uM after 20 hrs by real time RT-PCR analysis. In kind it is functional, cell-based. In short, it runs like this:
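LNCaP prostate cancer cells (AR carries T877A ligand-binding-domain mutation) exposed to compound at 2.5 μM for 20 hr; PSA mRNA quantified by real-time RT-PCR and expressed relative to DMSO-treated control cells set to 1; mean values, n = 3.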

Assay [3] shares this target. The experiment in a line: Antagonist activity at androgen receptor in human LNCAP cells assessed as inhibition of R1881-induced transmembrane protease serine 2 mRNA expression after 20 hrs by real time RT-PCR analysis. It counts as functional, cell-based. Put shortly:
as §1

For assay [4] the target is unchanged. The experiment in a line: Agonist activity at androgen receptor in human LNCAP cells assessed as potentiation of R1881-induced transmembrane protease serine 2 mRNA expression at 1 uM after 20 hrs by real time RT-PCR analysis. It counts as functional, cell-based. In short, it runs like this: as §1
The target is the same in assay [5]. The experiment in a line: Agonist activity at androgen receptor in human LNCAP cells assessed as potentiation of R1881-induced prostate specific antigen mRNA expression at 1 uM after 20 hrs by real time RT-PCR analysis. In kind it is functional, cell-based. In short, it runs like this:
as §1

Assay [6] has the same target. To be noted: LNCaP, 10 uM.
Assay [7] has the same target. To be noted: LNCaP, 10 uM. The source holds these as a separate data set.
In assay [8] the target is T2, Androgen receptor (Homo sapiens, UniProt P10275).
T2 sequence (P10275 whole entry): T1 sequence (whole entry)
The experiment in a line: Antagonist activity at androgen receptor in human LNCAP cells assessed as decrease in transmembrane protease serine 2 mRNA level after 20 hrs by real time RT-PCR analysis.

Assay [9] concerns the target T1, Androgen receptor (Homo sapiens). Particulars: LNCaP, 10 uM. The source holds these as a separate data set.
The target is the same in assay [10]. To be noted: LNCaP, 10 uM. This is another data set of the same source.
Assay [11] shares this target. To be noted: LNCaP, 10 uM. This is another data set of the same source.
The test system of assay [12] is LNCaP. The experiment in a line: Cytotoxicity against human LNCAP cells after 3 days. In kind it is functional, cell-based. To be noted: 72 h.
In assay [13] the target is T2, Androgen receptor. The experiment in a line: Antagonist activity at androgen receptor in human LNCAP cells assessed as decrease in prostate specific antigen mRNA level after 20 hrs by real time RT-PCR analysis.

Calls of active or inactive are those of the source. No cut-off for these calls is given here.

The term inhibition denotes the share of the control response that was lost under treatment. As to `COc1ccc(C(=O)/C=C/c2ccc(C#N)cc2)cc1OC`, the figures for the inhibition entry in assay [1], in [2] and in assay [3] were “Dose-dependent effect”, 85% and “Dose-dependent effect”, respectively.

Turning to `COc1ccc(C(=O)/C=C/c2ccc([N+](=O)[O-])cc2)cc1OC`, the inhibition result in [1] and in assay [3] was “Dose-dependent effect” each time.

Consider `COc1ccc(C(=O)/C=C/c2ccc([N+](=O)[O-])cc2)c(OC)c1OC`, for which the values for the inhibition result in [1], in [2] and in assay [3] were “Dose-dependent effect”, 84% and “Dose-dependent effect”, respectively.

With `COc1cccc(OC)c1C(=O)/C=C/c1cccc([N+](=O)[O-])c1`, in assay [2], the inhibition is 85%.

For `COc1ccc(C(=O)/C=C/c2cccc([N+](=O)[O-])c2)c(OC)c1OC`, the results for the inhibition entry in [1], in [2] and in [3] were “Dose-dependent effect”, 84% and “Dose-dependent effect”, respectively. Also, the result in assay [4] and in assay [5] was Active.

For the compound `COc1cccc(OC)c1C(=O)/C=C/c1ccccc1C(F)(F)F`, the inhibition in [2] amounted to 87%.

Consider `COc1cccc(OC)c1C(=O)/C=C/c1ccc([N+](=O)[O-])cc1[N+](=O)[O-]`, for which the inhibition in assay [2] worked out at 81%.

By IC50 is commonly meant the concentration that inhibits the measured activity by half. Consider `COc1ccccc1C(=O)/C=C/c1ccccc1[N+](=O)[O-]`, for which the inhibition result in assay [6] was “Dose-dependent effect”; in assay [7] it was 99%; in [1], “Dose-dependent effect”; in [9], 89%; in assay [2] it was 94%; in assay [3], “Dose-dependent effect”. In addition, the 50% inhibitory concentration (IC50) came to 750 nM in assay [8], 3400 nM in assay [12] and 600 nM in assay [13]. Moreover, the inhibition entry in assay [10] and in assay [11] was “Active” throughout.

On to `COc1cccc(OC)c1C(=O)/C=C/c1ccc([N+](=O)[O-])cc1`, for which the inhibition in assay [2] worked out at 90%.

As to `COc1ccccc1C(=O)/C=C/c1ccccc1C(F)(F)F`, in [2], the inhibition came out at 94%.

As to `COc1ccccc1C(=O)/C=C/c1ccccc1`, the inhibition in assay [2] turned out to be 63%.

As to `COc1ccc(C(=O)/C=C/c2cccc(C(F)(F)F)c2)c(OC)c1OC`, in assay [2], the inhibition amounted to 81%.

Regarding `COc1ccc(OC)c(C(=O)/C=C/c2ccc(C#N)cc2)c1`, the inhibition in [2] is 82%.
